Source: article PMC7498158 (Journal of Medicinal Chemistry, 2020)

Legend:
Type in all cases: biochemical
Details in all cases: 10 μM
mDAGLα = target: T1, mDAGLα (Mus musculus, UniProt Q6WQJ1); assay: gel-based ABPP, mouse brain membrane proteome
T1 sequence (Q6WQJ1 1-1044): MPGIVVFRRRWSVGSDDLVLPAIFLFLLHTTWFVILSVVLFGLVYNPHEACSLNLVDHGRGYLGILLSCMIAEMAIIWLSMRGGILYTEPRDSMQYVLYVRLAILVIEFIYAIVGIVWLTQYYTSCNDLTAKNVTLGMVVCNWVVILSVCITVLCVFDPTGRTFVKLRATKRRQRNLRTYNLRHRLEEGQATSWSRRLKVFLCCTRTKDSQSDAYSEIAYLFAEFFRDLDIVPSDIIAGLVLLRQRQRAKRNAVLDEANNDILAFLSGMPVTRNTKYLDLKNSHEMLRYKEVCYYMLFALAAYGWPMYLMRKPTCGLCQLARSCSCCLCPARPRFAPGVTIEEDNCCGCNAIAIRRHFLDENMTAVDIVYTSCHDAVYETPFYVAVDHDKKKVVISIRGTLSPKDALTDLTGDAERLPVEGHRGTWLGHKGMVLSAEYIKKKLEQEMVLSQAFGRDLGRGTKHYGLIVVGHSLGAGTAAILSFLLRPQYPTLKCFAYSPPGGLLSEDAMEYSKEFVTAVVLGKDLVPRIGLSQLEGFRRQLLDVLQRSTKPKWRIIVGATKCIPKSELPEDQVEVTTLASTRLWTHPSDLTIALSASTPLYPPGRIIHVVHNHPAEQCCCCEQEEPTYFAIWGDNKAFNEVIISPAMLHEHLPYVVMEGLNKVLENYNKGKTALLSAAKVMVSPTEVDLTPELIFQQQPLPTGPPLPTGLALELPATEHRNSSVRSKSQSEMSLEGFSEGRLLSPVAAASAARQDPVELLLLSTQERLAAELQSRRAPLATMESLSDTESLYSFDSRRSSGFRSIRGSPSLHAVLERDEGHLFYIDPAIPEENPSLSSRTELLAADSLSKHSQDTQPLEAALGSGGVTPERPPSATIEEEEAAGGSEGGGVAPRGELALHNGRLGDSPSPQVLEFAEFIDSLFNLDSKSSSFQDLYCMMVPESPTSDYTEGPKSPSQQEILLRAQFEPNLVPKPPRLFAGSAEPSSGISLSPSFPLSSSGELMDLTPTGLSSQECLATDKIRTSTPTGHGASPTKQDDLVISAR
Method in brief: (§1)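 Mouse brain was dounce-homogenized in 20 mM HEPES pH 7.2 with DTT, MgCl2 and benzonase. The membrane pellet from ultracentrifugation (100,000g, 45 min, 4 °C) was used at 2 μg/μL. It was preincubated with test compound in DMSO (30 min, rt), then labeled with MB064 (250 nM) or FP-TAMRA (500 nM) for 15 min at rt. Samples ran on 10% SDS-PAGE; fluorescence was normalized to Coomassie staining.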

hPLA2G4E = target: T2, hPLA2G4E (Homo sapiens, UniProt Q3MJ16); assay: gel-based ABPP with FP-TAMRA, hPLA2G4E-overexpressing membrane lysate
T2 sequence (Q3MJ16 1-868): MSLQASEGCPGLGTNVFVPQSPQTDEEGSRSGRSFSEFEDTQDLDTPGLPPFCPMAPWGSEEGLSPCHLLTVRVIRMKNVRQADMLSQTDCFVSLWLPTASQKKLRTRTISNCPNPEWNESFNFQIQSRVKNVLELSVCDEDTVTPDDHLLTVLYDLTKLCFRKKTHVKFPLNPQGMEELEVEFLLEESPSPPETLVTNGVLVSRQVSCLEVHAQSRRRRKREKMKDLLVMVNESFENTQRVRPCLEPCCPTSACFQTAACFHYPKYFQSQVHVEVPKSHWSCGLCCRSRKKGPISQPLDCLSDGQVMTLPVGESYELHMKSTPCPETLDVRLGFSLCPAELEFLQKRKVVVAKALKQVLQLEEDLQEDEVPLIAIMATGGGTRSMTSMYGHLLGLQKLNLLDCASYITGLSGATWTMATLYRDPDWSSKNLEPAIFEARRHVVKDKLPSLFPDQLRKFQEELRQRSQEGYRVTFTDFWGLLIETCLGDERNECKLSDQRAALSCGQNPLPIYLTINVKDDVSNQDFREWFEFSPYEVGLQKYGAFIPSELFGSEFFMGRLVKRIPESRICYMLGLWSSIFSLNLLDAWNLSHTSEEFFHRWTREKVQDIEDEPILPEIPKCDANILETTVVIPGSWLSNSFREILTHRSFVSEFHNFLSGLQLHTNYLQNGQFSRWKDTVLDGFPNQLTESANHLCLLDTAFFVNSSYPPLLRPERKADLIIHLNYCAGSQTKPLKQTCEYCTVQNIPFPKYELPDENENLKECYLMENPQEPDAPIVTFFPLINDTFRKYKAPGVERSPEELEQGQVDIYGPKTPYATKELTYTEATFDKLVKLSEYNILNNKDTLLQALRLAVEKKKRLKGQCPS
Method in brief: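 Membrane lysate from hPLA2G4E-overexpressing cells (1 μg/μL) was preincubated with test compound in DMSO (30 min, rt), then labeled with FP-TAMRA (50 nM, 5 min, rt). Proteins were denatured in Laemmli buffer and resolved on 8% acrylamide SDS-PAGE. In-gel fluorescence was normalized to Coomassie staining.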

mABHD6 = target: T3, mABHD6 (Mus musculus, UniProt Q8R2Y0); assay: gel-based ABPP, mouse brain membrane proteome
T3 sequence (Q8R2Y0 1-336): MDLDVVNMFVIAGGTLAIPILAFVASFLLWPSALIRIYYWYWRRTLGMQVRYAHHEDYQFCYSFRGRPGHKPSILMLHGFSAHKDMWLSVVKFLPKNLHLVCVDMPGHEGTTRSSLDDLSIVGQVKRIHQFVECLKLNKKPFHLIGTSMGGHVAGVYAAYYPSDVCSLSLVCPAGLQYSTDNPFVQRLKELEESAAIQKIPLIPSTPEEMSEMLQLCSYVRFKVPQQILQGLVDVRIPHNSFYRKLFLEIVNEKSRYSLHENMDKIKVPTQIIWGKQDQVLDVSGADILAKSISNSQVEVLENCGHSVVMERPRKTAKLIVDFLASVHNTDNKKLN
Method in brief: as §1

inhibition of DAGLα (in words) (mDAGLα): not inhibited
inhibition of PLA2G4E (in words) (hPLA2G4E): not inhibited
inhibition of ABHD6 (in words) (mABHD6): not inhibited
SMILES: O=C(CCCc1ccccc1)C(=O)NCCc1ccc(Oc2ccccc2)cc1 [Compound 51, 2-Oxo-N-(4-phenoxyphenethyl)-5-phenylpentanamide]
